An excerpt weighted towards active compounds, which were near 9.2% of everything screened.
HCT116 bCat-KO – beta-catenin-lacking colon tumor cell growth suppression | HCT116 beta-catenin knockout viability, CellTiter-Glo, 60 h; active compounds read low | viability, % at 10 µM | 1.5% of 140,000 active | AID 818;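 active = viability at or under a set limit, the compound median less 4 SD, cut at about 6% in these data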
Autophagy HCS – modulators of autophagy; MEF GFP-LC3 puncta imaging; test concentration mostly 10 µM; calls only at 10 µM (by protocol); 0.98% of 190,000 active; AID 463193;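 active = percentage of spot-positive cells more than 3 SD above its plate mean, without a fluorescence outlier flag or 80% toxicity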
HCT116 PTEN-null – suppresses growth of cells with PTEN deletion. viability, % at 10 µM. 1.2% of 140,000 active. AID 827. HCT116 PTEN-null viability, CellTiter-Glo, 60 h; active compounds read low;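 active = viability at or below a set limit, 4 SD under the median of all tested compounds, cut at about 3.7% in these data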;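 note: PTEN knockout HCT116 line with beta catenin targeted HCT116 as companion control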
Lmaj promast – inhibitors of Leishmania major promastigote growth | inhibition, % at 10 µM | Leishmania major promastigotes, resazurin fluorescence viability | 9% of 200,000 active; in the data active = inhibition above about 50%;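 note: promastigotes grown with compound for 44 hours at 28 °C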
Dynein transport – dynein cargo transport inhibition; 3617.4 mouse cells, GR-EGFP nuclear translocation imaging; test concentration mostly 20 µM; stimulated with dexamethasone, 1 µM; active compounds read low; AID 1381; z-score, hits read low; 0.47% of 220,000 active;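 active = plate z-score of nuclear minus cytoplasmic receptor signal below a set negative limit, without overly bright fluorescence or cell loss, cut at about -3.5 in these data, passing the limit was not always enough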;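 note: z-score of nuclear minus cytoplasmic ring GR-EGFP intensity difference per well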
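Buffer or medium: tet-free, stripped-serum medium; reagent: dexamethasone at 1.0 µM final, 30 min; incubation: 48 h induction, 1 h compound, 30 min dex at 37 °C; measured by: formaldehyde fixation, Hoechst nuclear stain, 10x automated fluorescence imaging; read-out: nuclear-to-cytoplasmic GR-EGFP distribution per well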
A number is an active result; n = inactive; x = no result given; + = active, no number.

SMILES	HCT116 bCat-KO	Autophagy HCS	HCT116 PTEN-null	Lmaj promast	Dynein transport
CCN(CC)S(=O)(=O)c1ccc(N=NC2=C(O)CCCC2=O)cc1	n	n	n	n	n
COc1ccc2[nH]c3c(N4CCC(O)(c5cccc(C(F)(F)F)c5)CC4)ncnc3c2c1	4.5	n	n	100	n
COc1ccccc1NC(=S)N1CCN(C/C=C/c2ccccc2)CC1	n	n	n	67	n
CC1CCC(NC(=O)C2CCC(CNc3c(N4CCCCC4)c(=O)c3=O)CC2)CC1 (stereo not given)	x	x	x	x	n
COC(=O)c1ccc(COc2ccccc2/C=C(\C#N)C(=O)Nc2ccc(C)cc2C)cc1	n	n	n	n	n
COCCNCC#CCOc1ccc(OC)cc1	n	n	n	n	n
CCN(CC)CCCNC(=O)c1ccc2c(SCC(=O)O)c3c(nc2c1)CCC3	n	n	n	n	n
CCOC(=O)c1c(-c2ccccc2)csc1NC(=O)CCN1CCOCC1	n	n	n	98.1	n
O=C(CCN1CCN(c2ccccc2F)CC1)Nc1ccccc1F	n	n	n	n	n
CN(C)c1ccc(/C=C/c2cc[n+](C)cc2)cc1	n	n	n	99	n
Cc1ccccc1OCc1n(CC(=O)OC2CC(C)CCC2C(C)C)c2ccccc2[n+]1C (stereo not given)	x	+	x	101	n
COc1cc(C(C(=O)NC2CCCCC2)N(C(=O)Cc2c[nH]c3ccccc23)c2ccc(C)cc2)cc(OC)c1OC (stereo not given)	n	n	n	90	n
O=C(Nc1ccccc1)c1ccc(N2CCN(c3ccccc3)CC2)c(S(=O)(=O)N2CCOCC2)c1	n	n	n	88.9	n
CCc1nn2c(N3CCOCC3)cc(C)nc2c1-c1ccc(F)cc1	n	n	n	n	n
CCc1nnc(NC(=O)C(CC)CC)s1	x	x	x	x	n
Cc1nc2c(ccc3c([N+](=O)[O-])cccc32)c(C)c1C	x	n	x	n	n
Cc1cccc(OCCOC(=O)Nc2ccccc2)c1	n	n	n	n	n
COc1ccc(NC(=O)CN2CCC(C(N)=O)(N3CCCCC3)CC2)c(OC)c1	x	n	x	n	n
O=C(COC(=O)C1CCC1)Nc1ccc(Oc2ccccc2)cc1	n	n	n	67	n
CCC(C)(C)n1nnnc1CN1CCC(c2nc3ccc(C)cc3[nH]2)CC1	n	n	n	n	n
Cc1ccc(OCC(=O)NCC(=O)Nc2ccc(F)cc2)c([N+](=O)[O-])n1	n	n	n	50	n
Fc1ccc(C(c2nnnn2CCc2ccccc2)N2CCCc3ccccc32)cc1 (stereo not given)	n	n	n	76	n
S=C(NCc1ccccc1)N1CCn2cccc2C1c1cccnc1 (stereo not given)	x	n	x	91	n
O=C(Cc1ccc(-c2ccccc2)cc1)NCCN1CCOCC1	n	n	n	n	n
Cc1ccc(C(=O)Nc2cccc(N(C)S(C)(=O)=O)c2)cc1S(=O)(=O)Nc1ccccc1	n	n	n	75.3	n
SMILES	HCT116 bCat-KO	Autophagy HCS	HCT116 PTEN-null	Lmaj promast	Dynein transport
O=C(c1ccc(Cl)c(S(=O)(=O)Nc2ccccc2C(=O)N2CCc3ccccc3C2)c1)N1CCc2ccccc2C1	n	n	n	78.1	n
CC(Oc1ncnc2ccccc12)C(=O)Nc1cccc(S(=O)(=O)N2CCOCC2)c1 (stereo not given)	n	n	n	78	n
CSc1ncc(OCc2ccccc2)c(=O)[nH]1	x	x	x	x	n
Oc1ccc(CNCC2COc3ccccc3O2)cc1 (stereo not given)	n	n	n	88.1	n
COc1ccc(CCN2C(=O)C3C4CC(C5C(C(=O)N/N=C\c6ccc(Cl)cc6)=NOC45)C3C2=O)cc1OC (stereo not given)	n	n	n	n	n
COC(=O)c1ccc(NC(=O)CNCc2ccncc2)cc1	n	n	n	56.1	n
COc1ccc2c(c1)Cc1sc(NC(=O)c3ccco3)nc1-2	n	n	n	53.2	n
CC(=O)CCS(=O)(=O)c1ccc(Oc2ccc(S(=O)(=O)CCC(C)=O)cc2)cc1	n	n	n	53.8	n
Cc1onc(-c2ccccc2)c1C(=O)NC(=S)NNC(=O)c1ccc(O)cc1	n	n	n	n	n
CCCCNC(=O)c1ccccc1NC(=O)CN(c1ccccc1)S(=O)(=O)N(C)C	n	n	n	64.7	n
CCCCc1nc(S(=O)(=O)c2ccc(Cl)cc2)c(N2CCOCC2)o1	n	n	n	n	n
COc1ccc(NC(=O)c2ccc(NCCCN3CCOCC3)c([N+](=O)[O-])c2)cc1	n	n	n	55	n
COc1cccc(N/C=C(\C#N)c2ccc(OCCCF)cc2)c1	n	n	n	n	n
CCOc1ccc(S(=O)(=O)Nc2nc3ccccc3nc2-n2ccc(=NC(=O)c3ccccc3C)cc2)cc1	x	x	x	x	n
CCOc1ccccc1-n1c(SCC(=O)Nc2ccc(CC)cc2)nc2n[nH]c(C)c2c1=N	5.0	n	3.7	n	n
COCCCNCCCCOc1cccc(Br)c1	n	n	n	99.3	n
O=C1N/C(=C/c2ccc(Br)cc2)C(O)=C1C=NCc1ccccc1	n	n	n	79	n
O=C(c1cc(C2CC2)nc2ccc(Br)cc12)N1N=C(C(F)F)CC1(O)C(F)F (stereo not given)	n	n	n	n	n
O=C(Nc1nc(-c2ccc3ccccc3c2)cs1)C1CCN(S(=O)(=O)c2cccs2)CC1	n	n	n	91	n
CC1=NN(C(N)=S)C(=O)C1N=Nc1ccc(O)cc1 (stereo not given)	x	n	x	57.8	n
Cc1ccc(CNC(=O)C2CCN(S(=O)(=O)c3c(C)noc3C)CC2)cc1	n	n	n	98.5	n
CCOC(=O)c1cc(-c2ccccc2)n(CC(=O)Nc2ccc(OC)cc2)c1C	n	n	n	51	n
COC(=O)c1ccc(/C=C/C(=O)c2ccc(OC)c(OC)c2)cc1	3.3	n	1.6	n	n
Cc1cc(C(=O)COC(=O)CC2Sc3ccccc3NC2=O)c(C)n1-c1ccccc1 (stereo not given)	n	n	n	n	n
CC(C)CNC(=O)CN(C1CCCCC1)S(=O)(=O)c1ccccc1	n	n	n	n	n
SMILES	HCT116 bCat-KO	Autophagy HCS	HCT116 PTEN-null	Lmaj promast	Dynein transport
S=c1[nH]nc(COc2ccccc2)n1/N=C/C(Cl)=C/c1ccccc1	n	n	n	80.6	n
O=[N+]([O-])c1cc(S(=O)(=O)NCCN2CCOCC2)ccc1Sc1nnnn1-c1ccccc1	n	n	n	86	n
O=C(OCc1cc2ccccc2[nH]c1=O)c1cccc([N+](=O)[O-])c1	x	x	x	x	n
COc1cccc(NC(=O)N2CCN(c3cccc(C)c3C)CC2)c1	n	+	n	81	n
Fc1ccc(CO/N=C2\CCCc3nonc32)cc1	x	n	x	n	n
Cc1nc(NCc2ccco2)c2c(C)c(C)sc2n1	1.7	n	2.2	n	n
COc1cccc(OCc2nc3ncc(Br)cc3[nH]2)c1	n	n	n	n	n
CC(C)c1csc(CN2CCN(Cc3ccccc3)C(CCO)C2)n1 (stereo not given)	x	n	x	n	n
O=C(c1ccc(COc2c(F)c(F)cc(F)c2F)o1)N1CCN(c2ccc(Cl)cc2)CC1	n	n	n	n	n
CCOc1nc(N=C(N)N)nc2c(C)cccc12	n	n	n	100	n
CC(C)(C)Nc1nc(NN)nc(NC(C)(C)C)n1	n	n	n	81	n
CCOc1ccc(CO/N=C/c2c(C)[nH]c(=O)[nH]c2=O)cc1	x	n	x	n	n
C=CCn1c(=O)[nH]c2cc(C(=O)N3CCN(c4cccc(Cl)c4)CC3)ccc2c1=O	n	n	n	n	n
COc1cc(Cl)c(C)cc1NC(C)C(=O)Nc1cc(C(F)(F)F)ccc1N1CCOCC1 (stereo not given)	n	n	n	n	n

Compound activity deposited in PubChem BioAssay by several laboratories.
